The values below come from ChEMBL document CHEMBL1255453, “Affinity of ceftaroline and other beta-lactams for penicillin-binding proteins from Staphylococcus aureus and Streptococcus pneumoniae” (Antimicrob Agents Chemother, 2010).

≈ marks a conversion by molar mass, not a printed value.

For experiment [1], the target named is T1, Penicillin-binding protein 1A (Streptococcus pneumoniae serotype 4 (strain ATCC BAA-334 / TIGR4), UniProt Q04707).
T1 sequence (Q04707 whole entry): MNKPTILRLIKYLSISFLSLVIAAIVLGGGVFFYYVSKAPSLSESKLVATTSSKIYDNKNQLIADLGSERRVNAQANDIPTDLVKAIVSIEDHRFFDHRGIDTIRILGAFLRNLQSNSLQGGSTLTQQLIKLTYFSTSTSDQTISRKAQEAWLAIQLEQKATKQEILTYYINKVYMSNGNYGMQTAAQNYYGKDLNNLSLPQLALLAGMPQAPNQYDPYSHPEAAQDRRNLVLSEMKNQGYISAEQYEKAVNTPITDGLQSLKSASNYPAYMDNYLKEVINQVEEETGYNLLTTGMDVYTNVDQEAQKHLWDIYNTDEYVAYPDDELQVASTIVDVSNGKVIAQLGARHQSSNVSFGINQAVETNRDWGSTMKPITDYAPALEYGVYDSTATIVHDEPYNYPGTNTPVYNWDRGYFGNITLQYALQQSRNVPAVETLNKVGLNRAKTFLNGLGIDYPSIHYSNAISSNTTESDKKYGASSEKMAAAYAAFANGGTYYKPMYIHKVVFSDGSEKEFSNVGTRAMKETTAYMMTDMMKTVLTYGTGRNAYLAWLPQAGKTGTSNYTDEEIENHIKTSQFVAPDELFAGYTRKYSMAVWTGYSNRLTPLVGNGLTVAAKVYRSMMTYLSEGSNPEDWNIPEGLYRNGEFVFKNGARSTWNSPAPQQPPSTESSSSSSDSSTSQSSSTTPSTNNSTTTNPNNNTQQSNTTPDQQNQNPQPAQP
The experiment in a line: Binding affinity to against penicillin-susceptible Streptococcus pneumoniae 1076 PBP1A by competitive binding assay. In a few lines: (§1)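 Whole pneumococcal cells grown to OD600 0.3 in Todd-Hewitt broth with 0.5% yeast extract, resuspended in 50 mM NaPO4 pH 7.0. Cells (10^8–5 × 10^8 CFU/ml) incubated with β-lactam 10 min at 37°C, then Bocillin FL 10 μg/ml, 15 min at 37°C. SDS-PAGE, 520 nm fluorescence; IC50 = 50% inhibition of Bocillin FL binding; 2 experiments.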

Experiment [2] in a line: Binding affinity to penicillin-resistant Streptococcus pneumoniae 3413 PBP1B by competitive binding assay. In a few lines:
(§2)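 Whole pneumococcal cells were grown to OD600 0.3 in Todd-Hewitt broth plus 0.5% yeast extract, then resuspended in 50 mM NaPO4, pH 7.0. Cells at 10^8 to 5 × 10^8 CFU/ml were exposed to β-lactam for 10 min at 37°C, alongside a reference without drug. They were then labeled with 10 μg/ml Bocillin FL for 15 min at 37°C. Proteins were resolved by SDS-PAGE and fluorescence read at 520 nm. IC50 was taken as 50% inhibition of Bocillin FL binding, from 2 experiments.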

The target in experiment [3] is T2, Penicillin-binding protein 2x (Streptococcus pneumoniae serotype 4 (strain ATCC BAA-334 / TIGR4), UniProt P14677).
T2 sequence (P14677 whole entry): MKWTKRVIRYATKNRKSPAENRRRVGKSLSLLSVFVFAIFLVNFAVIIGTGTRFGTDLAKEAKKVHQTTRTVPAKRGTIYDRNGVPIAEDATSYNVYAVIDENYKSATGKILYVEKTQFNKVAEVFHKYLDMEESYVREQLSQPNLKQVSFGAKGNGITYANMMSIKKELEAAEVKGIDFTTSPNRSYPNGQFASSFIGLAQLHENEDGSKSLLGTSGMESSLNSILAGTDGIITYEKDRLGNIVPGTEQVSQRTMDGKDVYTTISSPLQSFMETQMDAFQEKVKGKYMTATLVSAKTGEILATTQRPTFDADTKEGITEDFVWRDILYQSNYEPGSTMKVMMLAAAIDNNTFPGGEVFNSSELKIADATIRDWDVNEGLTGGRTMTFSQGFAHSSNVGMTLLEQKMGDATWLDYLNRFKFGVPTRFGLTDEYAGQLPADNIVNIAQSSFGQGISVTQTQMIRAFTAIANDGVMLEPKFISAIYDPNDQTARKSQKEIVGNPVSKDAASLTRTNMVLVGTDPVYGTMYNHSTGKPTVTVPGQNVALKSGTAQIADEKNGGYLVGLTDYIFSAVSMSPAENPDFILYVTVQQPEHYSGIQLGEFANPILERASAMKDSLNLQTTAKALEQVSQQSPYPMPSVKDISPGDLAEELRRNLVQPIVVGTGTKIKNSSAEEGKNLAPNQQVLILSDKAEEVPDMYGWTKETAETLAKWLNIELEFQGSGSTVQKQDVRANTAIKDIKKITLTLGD
Kind of experiment: Binding affinity to against penicillin-susceptible Streptococcus pneumoniae 1076 PBP2X by competitive binding assay. In a few lines:
as §1

Experiment [4] deals with Penicillin-binding protein 2x (Streptococcus pneumoniae serotype 4 (strain ATCC BAA-334 / TIGR4), UniProt P14677). Kind of experiment: Binding affinity to penicillin-resistant Streptococcus pneumoniae 2527 PBP2X by competitive binding assay. In a few lines:
as §2

Experiment [5] can be described thus: Binding affinity to penicillin-resistant Streptococcus pneumoniae 3413 PBP2A by competitive binding assay. In a few lines:
as §2

The target in experiment [6] is T3, Penicillin-binding protein 2B (Streptococcus pneumoniae serotype 4 (strain ATCC BAA-334 / TIGR4), UniProt P0A3M5).
T3 sequence (P0A3M5 whole entry): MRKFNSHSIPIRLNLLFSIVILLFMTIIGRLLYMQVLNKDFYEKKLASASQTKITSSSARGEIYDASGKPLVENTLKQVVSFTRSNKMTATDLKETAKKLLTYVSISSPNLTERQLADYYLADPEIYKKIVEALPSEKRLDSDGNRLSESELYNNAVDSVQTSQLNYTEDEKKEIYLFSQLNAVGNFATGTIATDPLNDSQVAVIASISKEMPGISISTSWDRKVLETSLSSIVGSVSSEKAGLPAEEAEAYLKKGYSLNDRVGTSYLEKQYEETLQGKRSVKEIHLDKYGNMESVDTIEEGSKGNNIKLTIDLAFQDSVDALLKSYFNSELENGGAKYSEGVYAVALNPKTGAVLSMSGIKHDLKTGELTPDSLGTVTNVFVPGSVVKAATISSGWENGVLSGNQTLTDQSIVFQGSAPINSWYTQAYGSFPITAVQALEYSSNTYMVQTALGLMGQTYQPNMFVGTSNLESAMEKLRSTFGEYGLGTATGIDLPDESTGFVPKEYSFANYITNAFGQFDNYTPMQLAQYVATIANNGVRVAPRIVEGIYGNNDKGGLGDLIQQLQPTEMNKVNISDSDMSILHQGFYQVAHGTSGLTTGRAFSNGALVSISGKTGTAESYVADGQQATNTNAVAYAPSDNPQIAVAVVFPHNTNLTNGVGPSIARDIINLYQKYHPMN
The experiment in a line: Binding affinity to against penicillin-susceptible Streptococcus pneumoniae 1076 PBP2B by competitive binding assay. In a few lines:
as §1

In experiment [7] the target is T3, Penicillin-binding protein 2B. The experiment in a line: Binding affinity to penicillin-resistant Streptococcus pneumoniae 24 PBP2B by competitive binding assay. In a few lines: as §2
Experiment [8] has the same target. The experiment in a line: Binding affinity to penicillin-resistant Streptococcus pneumoniae 3413 PBP2B by competitive binding assay. In a few lines: as §2
Experiment [9] can be described thus: Binding affinity to against penicillin-susceptible Streptococcus pneumoniae 1076 PBP3 by competitive binding assay. In a few lines: as §1
Experiment [10] is described as follows: Binding affinity to penicillin-resistant Streptococcus pneumoniae 2527 PBP3 by competitive binding assay. In a few lines:
as §2

Regarding `CO/N=C(\C(=O)N[C@@H]1C(=O)N2C(C(=O)O)=C(COC(C)=O)CS[C@H]12)c1csc(N)n1` [CEFOTAXIME], the 50% inhibitory concentration (IC50) in [1] was 220 nM; in experiment [2], 4 µg/mL (≈ 8.78 µM); in experiment [3], 549 nM; in experiment [4] it was 220 nM; in [5], 0.25 µg/mL (≈ 0.549 µM); in experiment [6] it was over 70300 nM. Also, the IC50 in experiment [7] was 35100 nM; in [8] it was 35100 nM; in experiment [9], 0.1 µg/mL (≈ 0.22 µM); in experiment [10] it was 0.1 µg/mL (≈ 0.22 µM).
Turning to `CO/N=C(\C(=O)N[C@@H]1C(=O)N2C(C(=O)O)=C(CSc3nc(=O)c(O)nn3C)CS[C@H]12)c1csc(N)n1` [CEFTRIAXONE], the IC50 is 180 nM in [1]; 4 µg/mL (≈ 7.21 µM) in experiment [2]; 180 nM in experiment [3]; 180 nM in experiment [4]; 1 µg/mL (≈ 1.8 µM) in experiment [5]; over 57700 nM in experiment [6]. Moreover, the IC50 in [7] was 28900 nM; in experiment [8], 28900 nM; in experiment [9] it was 0.1 µg/mL (≈ 0.18 µM); in experiment [10] it was 0.25 µg/mL (≈ 0.451 µM).
